zVAD death inh = blocks zVAD induced death of L929 cells; actives 0.38% (n = 220,000); AID 1377; L929 zVAD necroptosis rescue, ATP luminescence, 24 h; with zVAD 60 µM; viability rescue, % at 10 µM;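 active = activation, scaled between plate controls, above about 75%, limit read from the data; inactive = activation under that limit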
STAT1 inh-1 = STAT1 signaling inhibition. AID 920. actives 0.35% (n = 200,000). NIH 3T3 STAT1-luciferase reporter, IFN-gamma, luminescence. inhibition, % at 5.5 µM;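 active = inhibition above a set limit, the mean inhibition across all tested compounds plus 3 SD, cut at about 34% in these data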
STAT3 inh = inhibitors of IL-6 induced STAT3 signaling. U3A cells, IL-6 STAT3-luciferase reporter, luminescence; host cell line lacks STAT1. inhibition, % at 5.5 µM. actives 0.89% (n = 190,000). AID 862;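 active = inhibition above the mean inhibition across all screened compounds plus 3 SD, cut at about 44% in these data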
TNF necrop inh = blocks TNF-alpha induced death of Jurkat FADD-/- cells; Jurkat FADD-/- TNF necroptosis rescue, ATP luminescence, 24 h; 0 = TNF only, 100 = no-TNF cells; activation (protection from cell death), % at 10 µM; actives 0.068% (n = 220,000); AID 463075;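 active = activation, meaning protection from cell death, of at least 50% relative to plate controls; inactive = activation below 50%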;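 also: necroptosis triggered by 40 ng/mL TNF-alpha added together with compound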
STAT3 act = STAT3 signaling activation; U3A cells, IL-6 STAT3-luciferase reporter, luminescence; 100% = signal with IL-6 EC80 alone; activation (% of control), % at 5.6 µM; actives 0.91% (n = 190,000); AID 871;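 active = activation above the screen-wide mean of compound activation plus 3 SD, cut at about 130% in these data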
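Material: STAT1-lacking human U3A cells, STAT3 luciferase reporter | Benchmarks: IL-6-only wells as 100% reference | Probe or stimulus: IL-6 (33 ng/mL) | Timing: Compound 1 h, then IL-6 6 h at 37 °C | Detection: Luminescence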
STAT1 inh-2 = confirmation of STAT1 signaling inhibitors. shares compounds with STAT1 inh-1. NIH 3T3 STAT1-luciferase reporter, IFN-gamma, luminescence. inhibition, % at 5.5 µM. actives 55% (n = 200);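 active = triplicate mean inhibition exceeding the hit cutoff computed for the primary STAT1 screen, cut at about 35% in these data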
NFkB inh STAT1ct = NF-kappaB inhibition in STAT1 inhibitor counter-screen; shares compounds with STAT1 inh-1; HEK293T NF-kB luciferase reporter, TNF-alpha induced, luminescence; inhibition, % at 5.7 µM; actives 30% (n = 200); AID 1303;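 active = inhibition above the mean of solvent-only control wells plus 3 SD of those wells, cut at about 15% in these data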
STAT3 inh STAT1c = counter-screen for STAT1 inhibitors: STAT3 inhibition | shares compounds with STAT1 inh-1 | U3A cells, IL-6 STAT3 luciferase reporter, luminescence; cells lacking STAT1 | inhibition, % at 5.7 µM | actives 20% (n = 200) | AID 1310;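 active = inhibition above the mean of solvent-only control wells plus 3 SD, set per campaign, cut at about 25% in these data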
Large screens that a line does not name were inactive (follow-up assays come after a bar, where shown). This is a sample that favours compounds with a hit; in the whole collection about 2.1% have one here.

CCC(/C=C1\Sc2ccc(OC)cc2N1CCO)=C\c1sc2ccc(OC)cc2[n+]1CCO	none
c1ccc(CN2CCN(c3ncnc4c3[nH]c3ccccc34)CC2)cc1	STAT1 inh-1 41.3 | STAT1 inh-2 48.4 | NFkB inh STAT1ct 21.5 | STAT3 inh STAT1c inactive
O=C(CCc1nc2cccnc2n1Cc1ccccc1)N1CCOCC1	none
CN(C)/C=N/C(=S)Nc1ccccc1Cl	none
Cc1ccc(/C=C2/SC(=S)N(CCCC(=O)Nc3ccc(O)cc3)C2=O)cc1	STAT1 inh-1 40.5 | STAT1 inh-2 39.1 | NFkB inh STAT1ct 54.4 | STAT3 inh STAT1c inactive
Cc1ccc2[nH]c3c(N4CCN(Cc5ccccc5)CC4)ncnc3c2c1	STAT1 inh-1 36.3 | STAT1 inh-2 40.0 | NFkB inh STAT1ct inactive | STAT3 inh STAT1c inactive
Cc1ccsc1-c1nc(CN2CCCC2c2ccc(F)cc2)c(C)o1 (centres undefined)	none
CCOC(=O)C(=CNc1cc(C)nn1-c1ccc(Cl)cc1)C(=O)OCC	STAT1 inh-1 58.9 | STAT1 inh-2 55.4 | NFkB inh STAT1ct 16.9 | STAT3 inh STAT1c inactive
CCC(/C=C1\Sc2ccc(OC)cc2N1CC)=C\c1sc2ccc(OC)cc2[n+]1CCCS(=O)(=O)[O-]	STAT1 inh-1 40.8 | STAT1 inh-2 inactive | NFkB inh STAT1ct inactive | STAT3 inh STAT1c inactive
CCOCCCNC(=O)C(NC(=O)c1ccccn1)c1ccc(C)cc1 (centres undefined)	none
O=C(CSc1nc2ccccc2c(=O)[nH]1)c1ccc(O)cc1O	STAT1 inh-1 64.1 | STAT1 inh-2 43.4 | NFkB inh STAT1ct inactive | STAT3 inh STAT1c inactive
COc1ccc(NC(=O)c2ccc(-c3ccccc3)cc2)cc1S(=O)(=O)N1CCOCC1	STAT1 inh-1 38.4 | STAT1 inh-2 47.2 | NFkB inh STAT1ct 28.6 | STAT3 inh STAT1c inactive
COc1ccccc1-c1cc(C(F)(F)F)nc(S(C)(=O)=O)n1	STAT1 inh-1 39.9 | STAT1 inh-2 43.8 | NFkB inh STAT1ct inactive | STAT3 inh STAT1c inactive
O=C(c1ccc(C(F)(F)F)cc1)C1CCCN(C(=O)CN2C(=O)CSC2=O)C1 (centres undefined)	none
CS(=O)(=O)c1nc(-c2ccco2)cc(C(F)(F)F)n1	STAT1 inh-1 39.3 | STAT1 inh-2 40.1 | NFkB inh STAT1ct inactive | STAT3 inh STAT1c inactive
O=S(=O)(c1ccc2oc3ccccc3c2c1)N1CCCC1	none
CCOC(=O)C(=CNc1ccc(NC2=NCC(C)S2)cc1)C(=O)OCC (centres undefined)	STAT1 inh-1 59.9 | STAT1 inh-2 58.6 | NFkB inh STAT1ct 38.4 | STAT3 inh STAT1c inactive
COc1cccc(N2CCN(c3ncnc4c3[nH]c3ccccc34)CC2C)c1 (centres undefined)	STAT1 inh-1 34.6 | STAT1 inh-2 45.6 | NFkB inh STAT1ct 25.1 | STAT3 inh STAT1c 36.5
Cc1c(NC(=O)C(C)OC(=O)[C@@H](NC(=O)c2ccccc2)C(C)C)c(=O)n(-c2ccccc2)n1C (some centres undefined)	none
Cn1c(-c2ccccc2)c(C(=O)CCl)c2ccccc21	STAT1 inh-1 36.6 | STAT1 inh-2 35.8 | NFkB inh STAT1ct 39.5 | STAT3 inh STAT1c inactive
O=C(N/N=C/c1ccncc1)c1nn(Cc2ccccc2)c(=O)c2ccccc12	STAT1 inh-1 39.3 | STAT1 inh-2 inactive | NFkB inh STAT1ct inactive | STAT3 inh STAT1c inactive
COc1ccc2nc(NC(=O)C3CCN(S(=O)(=O)c4cnc[nH]4)CC3)sc2c1	none
CCOc1cc(S(=O)(=O)NCc2cccs2)ccc1Cl	none
CCC(=O)Nc1ccc(NC(=O)c2ccccn2)cn1	none
CCn1c(O)c(/C=N/NC(=O)c2ccncc2)c(=O)n(CC)c1=S	STAT1 inh-1 61.1 | STAT1 inh-2 60.0 | NFkB inh STAT1ct inactive | STAT3 inh STAT1c inactive
COc1ccc(-n2cc(-c3ccccc3)c3c(N4CCOCC4)ncnc32)cc1	STAT1 inh-1 44.3 | STAT1 inh-2 inactive | NFkB inh STAT1ct inactive | STAT3 inh STAT1c inactive
COc1ccccc1-c1cc(C(F)(F)F)nc(N2CCCC2)n1	none
